Results as given in ChEMBL document CHEMBL3228003, “Synthesis of angiotensin II analogues by incorporating beta-homotyrosine or beta-homoisoleucine residues” (J Med Chem, 1979).

What was measured:
[1] = Stability of the compound assessed as microsomal leucine aminopeptidase (unknown origin)-mediated liberation of sarcosine, arginine and valine after 2 hrs by TLC analysis; assay type: ADME, Homo sapiens
Method in brief: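 Peptide (2 mg) in 0.4 mL of 0.5 mol Tris, pH 8.5, plus 0.1 mL of 0.025 mol MnCl2, was incubated at 37 °C with 0.2 mg of microsomal leucine aminopeptidase (25 units/1.83 mg). Acetic acid was added and the mixture lyophilized. Liberated amino acids were detected by TLC and amino acid analysis.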

Rattus norvegicus [2] = species: Rattus norvegicus; assay: Effect on pressor activity in vagotomized and ganglion-blocked rat assessed as duration of action; assay type: functional
Method in brief: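 Single-injection pressor test in vagotomized, ganglion-blocked rats. Duration of action runs from peptide injection until blood pressure returns to control values.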

Rattus norvegicus [3] = species: Rattus norvegicus; assay: Effect on pressor activity in vagotomized and ganglion-blocked rat relative to angiotensin 2; assay type: functional
Method in brief: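 Pressor response was measured in vagotomized, ganglion-blocked rats by the single-injection procedure. Activity is expressed as a percentage of the pressor activity of angiotensin II, with n injections per value.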

Rattus norvegicus [4] = species: Rattus norvegicus; assay: Effect on pressor activity in vagotomized and ganglion-blocked rat assessed as duration of action relative to angiotensin 2; assay type: functional
Method in brief: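 Vagotomized, ganglion-blocked rats received single injections. Duration of action, timed from injection until blood pressure returns to control levels, is compared against an equipressor dose of angiotensin II given by the same procedure.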

[5] = Stability of the compound assessed as beef pancreas alpha-chymotrypsin-mediated drug degradation up to 3 hrs by TLC analysis; assay type: ADME, Bos taurus; conditions: cattle, isolated protein
Method in brief: (§1)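 Peptide (5 mg) in 0.5 mL of 0.1 mol ammonium acetate buffer, pH 7.5, was incubated at 37 °C with 0.4 mg of thrice-crystallized bovine pancreatic α-chymotrypsin suspended in buffer. The reaction was stopped with acetic acid, the mixture lyophilized, and fragments checked by TLC on cellulose in suitable solvents.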

[6] = Stability of the compound assessed as microsomal leucine aminopeptidase (unknown origin)-mediated liberation of aspartic acid from position 1 after 5 mins by TLC analysis
[7] = Stability of the compound assessed as beef pancreas alpha-chymotrypsin-mediated drug degradation into 2 tetrapeptides after 15 to 20 mins by TLC analysis; assay type: ADME, Bos taurus; conditions: cattle, isolated protein; method in brief: as §1

Structure (SMILES)	Stability [1]	Stability [5]	Stability [6]	Stability [7]	Time (Rattus norvegicus [2]) [min]	Activity (Rattus norvegicus [3]) [%]	Time (Rattus norvegicus [4]) [min]
CC[C@H](C)[C@H](NC(=O)[C@H](Cc1ccc(O)cc1)NC(=O)[C@@H](NC(=O)[C@H](CCCNC(=N)N)NC(=O)CNC)C(C)C)C(=O)N[C@@H](Cc1cnc[nH]1)C(=O)N1CCC[C@H]1C(=O)N[C@@H](Cc1ccccc1)C(=O)O	Stable						
CC[C@H](C)[C@H](NC(=O)C[C@H](Cc1ccc(O)cc1)NC(=O)[C@@H](NC(=O)[C@H](CCCNC(=N)N)NC(=O)CNC)C(C)C)C(=O)N[C@@H](Cc1cnc[nH]1)C(=O)N1CCC[C@H]1C(=O)N[C@@H](Cc1ccccc1)C(=O)O	Stable	Stable			5.5	1.98	5.2
CC[C@H](C)[C@@H](CC(=O)N[C@@H](Cc1cnc[nH]1)C(=O)N1CCC[C@H]1C(=O)N[C@@H](Cc1ccccc1)C(=O)O)NC(=O)[C@H](Cc1ccc(O)cc1)NC(=O)[C@@H](NC(=O)[C@H](CCCNC(=N)N)NC(=O)CNC)C(C)C	Stable	Stable			4.7	29.2	5.3

Continued, in another order:

Stability [1]	Stability [5]	Stability [6]	Stability [7]	Structure (SMILES)	Time (Rattus norvegicus [2]) [min]	Activity (Rattus norvegicus [3]) [%]	Time (Rattus norvegicus [4]) [min]
	Stable	Unstable		CC[C@H](C)[C@@H](CC(=O)N[C@@H](Cc1cnc[nH]1)C(=O)N1CCC[C@H]1C(=O)N[C@@H](Cc1ccccc1)C(=O)O)NC(=O)[C@H](Cc1ccc(O)cc1)NC(=O)[C@@H](NC(=O)[C@H](CCCNC(=N)N)NC(=O)[C@@H](N)CC(=O)O)C(C)C	6.7	2.82	6.3
		Unstable	Unstable	CC[C@H](C)[C@H](NC(=O)[C@H](Cc1ccc(O)cc1)NC(=O)[C@@H](NC(=O)[C@H](CCCNC(=N)N)NC(=O)[C@@H](N)CC(=O)O)C(C)C)C(=O)N[C@@H](Cc1cnc[nH]1)C(=O)N1CCC[C@H]1C(=O)N[C@@H](Cc1ccccc1)C(=O)O [ANGIOTENSIN II]			
